This is an account of results in ChEMBL document CHEMBL3784971, “Synthesis, characterization, antimicrobial and biofilm inhibitory studies of new esterquats” (Bioorg Med Chem Lett, 2016).

Structures are written as SMILES. Values after ≈ are worked out from the molar mass of the structure shown. A value given as a limit tells only on which side of the number the result lay.

Assay [1] has as its system Staphylococcus aureus. The assay can be described thus: Antimicrobial activity against Staphylococcus aureus MTCC 96 assessed as growth inhibition after 24 hrs by agar well diffusion method. It is filed as functional. Conditions: MTCC 96, 24 h. For orientation: In agar diffusion tests the substance spreads into inoculated agar from a disc or well.
The test system of assay [2] is Bacillus subtilis. The assay can be described thus: Antimicrobial activity against Bacillus subtilis MTCC 121 assessed as growth inhibition after 24 hrs by agar well diffusion method. It is filed as functional. Conditions: MTCC 121, 24 h.
The test system of assay [3] is Staphylococcus aureus. The assay can be described thus: Antimicrobial activity against Staphylococcus aureus MLS16 MTCC 2940 assessed as growth inhibition after 24 hrs by agar well diffusion method. It is filed as functional. Conditions: MLS16 MTCC 2940, 24 h.
Assay [4] relates to Micrococcus luteus. The assay can be described thus: Antimicrobial activity against Micrococcus luteus MTCC 2470 assessed as growth inhibition after 24 hrs by agar well diffusion method. Conditions: MTCC 2470, 24 h. The format is functional.
Assay [5] relates to Raoultella planticola. The assay can be described thus: Antimicrobial activity against Klebsiella planticola MTCC 530 assessed as growth inhibition after 24 hrs by agar well diffusion method. It is filed as functional. Conditions: MTCC 530, 24 h.
The test system of assay [6] is Escherichia coli. The assay can be described thus: Antimicrobial activity against Escherichia coli MTCC 739 assessed as growth inhibition after 24 hrs by agar well diffusion method. Particulars: MTCC 739, 24 h. It is filed as functional.
The subject of the next assay is Pseudomonas aeruginosa. Description: Antimicrobial activity against Pseudomonas aeruginosa MTCC 2453 assessed as growth inhibition after 24 hrs by agar well diffusion method. It is filed as functional. Particulars: MTCC 2453, 24 h.
The next assay deals with Candida albicans. The assay can be described thus: Antimicrobial activity against Candida albicans MTCC 3017 assessed as growth inhibition after 24 hrs by agar well diffusion method. The format is functional. Particulars: MTCC 3017, 24 h.
Assay [7] has as its system Staphylococcus aureus. The assay can be described thus: Bactericidal activity against Staphylococcus aureus MTCC 96 after 24 hrs by serial dilution method. The format is functional. Conditions: MTCC 96, 24 h.
The subject of assay [8] is Bacillus subtilis. Description: Bactericidal activity against Bacillus subtilis MTCC 121 after 24 hrs by serial dilution method. Particulars: MTCC 121, 24 h. The format is functional.
Assay [9] relates to Staphylococcus aureus. Description: Bactericidal activity against Staphylococcus aureus MLS16 MTCC 2940 after 24 hrs by serial dilution method. The format is functional. Particulars: MLS16 MTCC 2940, 24 h.
For assay [10], the system named is Micrococcus luteus. Description: Bactericidal activity against Micrococcus luteus MTCC 2470 after 24 hrs by serial dilution method. It is filed as functional. Particulars: MTCC 2470, 24 h.
The subject of assay [11] is Raoultella planticola. The assay can be described thus: Bactericidal activity against Klebsiella planticola MTCC 530 after 24 hrs by serial dilution method. The format is functional. Conditions: MTCC 530, 24 h.
Assay [12] deals with Escherichia coli. Description: Bactericidal activity against Escherichia coli MTCC 739 after 24 hrs by serial dilution method. The format is functional. Particulars: MTCC 739, 24 h.
Assay [13] has as its system Staphylococcus aureus. The assay can be described thus: Antibiofilm activity against Staphylococcus aureus MTCC 96 after 24 hrs by crystal violet staining based assay. Particulars: MTCC 96, 24 h. The format is functional, organism-based. In a few lines:
(§1)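 Biofilm inhibition tested for amine esters and esterquats. IC50 values (µg/mL) are the mean of three determinations, with ciprofloxacin as reference.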

Assay [14] has as its system Micrococcus luteus. The assay can be described thus: Antibiofilm activity against Micrococcus luteus MTCC 2470 after 24 hrs by crystal violet staining based assay. The format is functional, organism-based. Conditions: MTCC 2470, 24 h. The method, boiled down: as §1
Assay [15] deals with Staphylococcus aureus. Description: Antibiofilm activity against Staphylococcus aureus MLS16 MTCC 2940 after 24 hrs by crystal violet staining based assay. The format is functional, organism-based. Particulars: MLS16 MTCC 2940, 24 h. The method, boiled down:
as §1

The term MIC denotes the lowest concentration found to suppress growth. Usually MBC stands for the smallest concentration meeting the test's criterion for killing. Low readings indicate greater bactericidal potency, high ones weaker bactericidal potency. As a reminder, the IC50 is the concentration needed to halve the response being measured. Higher therefore signals weaker potency in that assay. With `CCCCCCN(CCCCCCCCCCC(=O)OC)CCCCCCCCCCC(=O)OC`, the MIC is 31.2 µg/mL (≈ 62.7 µM) in the assay on Staphylococcus aureus [1]; 62.5 µg/mL (≈ 126 µM) in the assay on Bacillus subtilis [2]; 62.5 µg/mL (≈ 126 µM) with Staphylococcus aureus [3]; 31.2 µg/mL (≈ 62.7 µM) in the assay with Micrococcus luteus [4]; more than 125 µg/mL in the assay on Raoultella planticola [5]; more than 125 µg/mL with Escherichia coli [6]. The MIC in the assay with Pseudomonas aeruginosa and with Candida albicans was more than 125 µg/mL each time. In addition, the MBC against Staphylococcus aureus [7] is 62.5 µg/mL (≈ 126 µM); against Bacillus subtilis [8] it was more than 125 µg/mL; with Staphylococcus aureus [9], more than 125 µg/mL; against Micrococcus luteus [10], 62.5 µg/mL (≈ 126 µM); against Raoultella planticola [11], more than 125 µg/mL; in the assay on Escherichia coli [12], more than 125 µg/mL. Besides, the results for the IC50 in the assay on Staphylococcus aureus [13] and with Micrococcus luteus [14] were 20.1 µg/mL (≈ 40.4 µM) and 18.6 µg/mL (≈ 37.4 µM), respectively.
With `CCCCCCCCN(CCCCCCCC)CCCCCCCCCCC(=O)OC`, the MIC was 15.6 µg/mL (≈ 35.5 µM) with Staphylococcus aureus [1]; more than 125 µg/mL in the assay on Bacillus subtilis [2]; 62.5 µg/mL (≈ 142 µM) with Staphylococcus aureus [3]; 31.2 µg/mL (≈ 70.9 µM) with Micrococcus luteus [4]; more than 125 µg/mL in the assay with Raoultella planticola [5]; more than 125 µg/mL with Escherichia coli [6]. Moreover, the MIC with Pseudomonas aeruginosa and with Candida albicans was more than 125 µg/mL in each case. Further, the MBC is 31.2 µg/mL (≈ 70.9 µM) against Staphylococcus aureus [7]; more than 125 µg/mL against Bacillus subtilis [8]; more than 125 µg/mL in the assay with Staphylococcus aureus [9]; 62.5 µg/mL (≈ 142 µM) against Micrococcus luteus [10]; more than 125 µg/mL with Raoultella planticola [11]; more than 125 µg/mL in the assay on Escherichia coli [12]. Besides, the IC50 in the assay with Staphylococcus aureus [13] came to 14.5 µg/mL (≈ 33 µM); in the assay with Micrococcus luteus [14], 17.2 µg/mL (≈ 39.1 µM).
Regarding `COC(=O)CCCCCCCCCCN(C1CCCCC1)C1CCCCC1`, the MIC is 31.2 µg/mL (≈ 82.2 µM) with Staphylococcus aureus [1]; 62.5 µg/mL (≈ 165 µM) in the assay with Bacillus subtilis [2]; 31.2 µg/mL (≈ 82.2 µM) in the assay with Staphylococcus aureus [3]; 15.6 µg/mL (≈ 41.1 µM) in the assay with Micrococcus luteus [4]; more than 125 µg/mL in the assay on Raoultella planticola [5]; more than 125 µg/mL with Escherichia coli [6]. Moreover, the MIC in the assay on Pseudomonas aeruginosa and in the assay with Candida albicans was more than 125 µg/mL in each case. The MBC in the assay on Staphylococcus aureus [7] was 62.5 µg/mL (≈ 165 µM); with Bacillus subtilis [8] it was more than 125 µg/mL; in the assay with Staphylococcus aureus [9], more than 125 µg/mL; against Micrococcus luteus [10], 31.2 µg/mL (≈ 82.2 µM); with Raoultella planticola [11] it was more than 125 µg/mL; with Escherichia coli [12], more than 125 µg/mL. Besides, the IC50 with Staphylococcus aureus [13] came out at 21.3 µg/mL (≈ 56.1 µM); with Staphylococcus aureus [15], 20.8 µg/mL (≈ 54.8 µM); in the assay with Micrococcus luteus [14], 19.9 µg/mL (≈ 52.4 µM).
In the case of `CCCCCCCCCCCCCCCCCCNCCCCCCCCCCC(=O)OC`, the MIC in the assay on Staphylococcus aureus [1], in the assay on Bacillus subtilis [2], in the assay with Staphylococcus aureus [3], in the assay with Micrococcus luteus [4], in the assay with Raoultella planticola [5] and with Escherichia coli [6] was more than 125 µg/mL throughout. For the same compound, the MIC with Pseudomonas aeruginosa and in the assay with Candida albicans was more than 125 µg/mL in each case. For the same compound, the MBC in the assay on Staphylococcus aureus [7], in the assay on Bacillus subtilis [8], with Staphylococcus aureus [9], in the assay on Micrococcus luteus [10], against Raoultella planticola [11] and in the assay with Escherichia coli [12] was more than 125 µg/mL throughout.
Consider `CCCCCCCCCCCCCCCCCC[N+](C)(CCCCCCCCCCC(=O)OC)CCCCCCCCCCC(=O)OC.[Cl-]`, for which the MIC in the assay on Staphylococcus aureus [1], with Bacillus subtilis [2], in the assay on Staphylococcus aureus [3], in the assay on Micrococcus luteus [4], with Raoultella planticola [5] and with Escherichia coli [6] was more than 125 µg/mL throughout. Also, the MIC with Pseudomonas aeruginosa and in the assay on Candida albicans was more than 125 µg/mL in each case. Also, the minimum bactericidal concentration (MBC) in the assay with Staphylococcus aureus [7], with Bacillus subtilis [8], against Staphylococcus aureus [9], in the assay with Micrococcus luteus [10], in the assay on Raoultella planticola [11] and against Escherichia coli [12] was more than 125 µg/mL each time.
As to `CCCCCCCCCCCC[N+](C)(CCCCCCCCCCC(=O)OC)CCCCCCCCCCC(=O)OC.[Cl-]`, the MIC with Staphylococcus aureus [1], in the assay with Bacillus subtilis [2], in the assay on Staphylococcus aureus [3], with Micrococcus luteus [4], in the assay with Raoultella planticola [5] and in the assay with Escherichia coli [6] was more than 125 µg/mL throughout. Moreover, the MIC in the assay with Pseudomonas aeruginosa and in the assay on Candida albicans was more than 125 µg/mL in each case. Also, the MBC in the assay on Staphylococcus aureus [7], against Bacillus subtilis [8], in the assay with Staphylococcus aureus [9], with Micrococcus luteus [10], against Raoultella planticola [11] and against Escherichia coli [12] was more than 125 µg/mL throughout.
With `CCCCCCCCCCCCCCCCCCN(CCCCCCCCCCC(=O)OC)CCCCCCCCCCC(=O)OC`, the MIC with Staphylococcus aureus [1], with Bacillus subtilis [2], with Staphylococcus aureus [3], in the assay with Micrococcus luteus [4], in the assay on Raoultella planticola [5] and with Escherichia coli [6] was more than 125 µg/mL throughout. Further, the MIC in the assay with Pseudomonas aeruginosa and with Candida albicans was more than 125 µg/mL each time. The MBC against Staphylococcus aureus [7], with Bacillus subtilis [8], with Staphylococcus aureus [9], against Micrococcus luteus [10], in the assay on Raoultella planticola [11] and against Escherichia coli [12] was more than 125 µg/mL each time.
With `CCCCCCCCCCCCN(CCCCCCCCCCC(=O)OC)CCCCCCCCCCC(=O)OC`, the minimum inhibitory concentration (MIC) with Staphylococcus aureus [1], with Bacillus subtilis [2], with Staphylococcus aureus [3], with Micrococcus luteus [4], in the assay on Raoultella planticola [5] and in the assay on Escherichia coli [6] was more than 125 µg/mL throughout. Further, the minimum inhibitory concentration (MIC) in the assay on Pseudomonas aeruginosa and with Candida albicans was more than 125 µg/mL throughout. For the same compound, the MBC with Staphylococcus aureus [7], against Bacillus subtilis [8], in the assay with Staphylococcus aureus [9], in the assay on Micrococcus luteus [10], against Raoultella planticola [11] and against Escherichia coli [12] was more than 125 µg/mL throughout.
With `CCCCCCCCCCCCNCCCCCCCCCCC(=O)OC`, the MIC in the assay with Staphylococcus aureus [1], in the assay on Bacillus subtilis [2], in the assay with Staphylococcus aureus [3], in the assay on Micrococcus luteus [4], with Raoultella planticola [5] and with Escherichia coli [6] was more than 125 µg/mL each time. The MIC with Pseudomonas aeruginosa and with Candida albicans was more than 125 µg/mL throughout. In addition, the MBC with Staphylococcus aureus [7], in the assay with Bacillus subtilis [8], against Staphylococcus aureus [9], against Micrococcus luteus [10], with Raoultella planticola [11] and in the assay with Escherichia coli [12] was more than 125 µg/mL in each case.
Consider `CCCCCCCCCCCCCCCCCC[N+](C)(C)CCCCCCCCCCC(=O)OC.[Cl-]`, for which the MIC in the assay on Staphylococcus aureus [1], in the assay on Bacillus subtilis [2], in the assay with Staphylococcus aureus [3], with Micrococcus luteus [4], in the assay with Raoultella planticola [5] and in the assay on Escherichia coli [6] was more than 125 µg/mL throughout. Also, the MIC with Pseudomonas aeruginosa and in the assay with Candida albicans was more than 125 µg/mL each time. Moreover, the MBC against Staphylococcus aureus [7], in the assay with Bacillus subtilis [8], against Staphylococcus aureus [9], in the assay on Micrococcus luteus [10], in the assay on Raoultella planticola [11] and in the assay on Escherichia coli [12] was more than 125 µg/mL each time.
